The results in this text go back to ChEMBL document CHEMBL1138348, “A p-[18F]fluoroethoxyphenyl bicyclic nucleoside analogue as a potential positron emission tomography imaging agent for varicella-zoster virus thymidine kinase gene expression” (J Med Chem, 2007).

pIC50: −log10 of the molar value.

Data set [1] concerns Heart. Description: Biodistribution in NMRI mouse heart assessed as radioactivity after 2 mins. The following applies: in vivo. In kind it is ADME, organism-based. In outline: (§1)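 Male NMRI mice (37–43 g) given 0.1 mL HPLC-purified tracer (diluted in water for injection, EtOH <5%; 37 MBq/mL for 11C tracer, 3.7 MBq/mL for 18F tracer) via tail vein under ketamine/xylazine ip anaesthesia. Decapitation at 2 or 60 min, n=3 per time point. Organs dissected, weighed, gamma counted. Results given as %ID (cpm organ/total cpm recovered) or SUV. Blood mass taken as 7% of body mass. Mean ± SD.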

The test system of data set [2] is Heart. Put plainly: Biodistribution in NMRI mouse heart assessed as radioactivity after 60 mins. In kind it is ADME, organism-based. The following applies: in vivo, 1 h. In a few lines: as §1
Data set [3] concerns Stomach. Put plainly: Biodistribution in NMRI mouse stomach assessed as radioactivity after 2 mins. In kind it is ADME, organism-based. The following applies: in vivo. In a few lines:
as §1

Data set [4] relates to Stomach. Put plainly: Biodistribution in NMRI mouse stomach assessed as radioactivity after 60 mins. The note with it: in vivo, 1 h. In kind it is ADME, organism-based. In a few lines: as §1
Data set [5] concerns Intestine. Description: Biodistribution in NMRI mouse intestine assessed as radioactivity after 2 mins. In kind it is ADME, organism-based. The following applies: in vivo. In outline: as §1
Data set [6] concerns Intestine. Put plainly: Biodistribution in NMRI mouse intestine assessed as radioactivity after 60 mins. In kind it is ADME, organism-based. The following applies: in vivo, 1 h. In a few lines:
as §1

The subject of data set [7] is Brain. Description: Biodistribution in NMRI mouse brain assessed as radioactivity after 2 mins. The note with it: in vivo. In kind it is ADME, organism-based. In outline:
as §1

Data set [8] relates to Brain. Put plainly: Biodistribution in NMRI mouse brain assessed as radioactivity after 60 mins. The note with it: in vivo, 1 h. In kind it is ADME, organism-based. In a few lines:
as §1

The subject of data set [9] is Blood. Description: Biodistribution in NMRI mouse blood assessed as radioactivity after 2 mins. The following applies: in vivo. In kind it is ADME, organism-based. In a few lines: as §1
Data set [10] has as its system Blood. Put plainly: Biodistribution in NMRI mouse blood assessed as radioactivity after 60 mins. In kind it is ADME, organism-based. The note with it: in vivo, 1 h. In outline: as §1
Data set [11] in a line: Partition coefficient, log P in 1-octanol and phosphate buffer at pH 7.4. In kind it is physicochemical. The note with it: 1-octanol/phosphate buffer. In outline:
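HPLC-isolated tracer (about 550 kBq 11C or 185 kBq 18F) partitioned between 1-octanol and 0.025 M phosphate buffer pH 7.4 (2 mL each). Vortexed 2 min at room temperature, centrifuged 1837 g for 5 min. Aliquots of both phases weighed and gamma counted. P calculated as the cpm/mL ratio after density correction; n=6.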

The species named for data set [12] is Mus musculus. Put plainly: Biodistribution in NMRI mouse urine assessed as radioactivity after 2 mins. In kind it is ADME, organism-based. The note with it: in vivo. In outline:
as §1

Data set [13] is filed under the species Mus musculus. Put plainly: Biodistribution in NMRI mouse urine assessed as radioactivity after 60 mins. In kind it is ADME, organism-based. The note with it: in vivo, 1 h. In outline: as §1
In data set [14] the test system is Kidney. Put plainly: Biodistribution in NMRI mouse kidney assessed as radioactivity after 2 mins. In kind it is ADME, organism-based. The following applies: in vivo. In outline:
as §1

For data set [15], the system named is Kidney. Description: Biodistribution in NMRI mouse kidney assessed as radioactivity after 60 mins. In kind it is ADME, organism-based. The following applies: in vivo, 1 h. In a few lines:
as §1

For data set [16], the system named is Liver. Description: Biodistribution in NMRI mouse liver assessed as radioactivity after 2 mins. In kind it is ADME, organism-based. The following applies: in vivo. In a few lines: as §1
The test system of data set [17] is Liver. Description: Biodistribution in NMRI mouse liver assessed as radioactivity after 60 mins. The following applies: in vivo, 1 h. In kind it is ADME, organism-based. In a few lines:
as §1

The species entered for data set [18] is Mus musculus. Description: Biodistribution in NMRI mouse spleen + pancreas assessed as radioactivity after 2 mins. In kind it is ADME, organism-based. The note with it: in vivo. In outline: as §1
The species entered for data set [19] is Mus musculus. Description: Biodistribution in NMRI mouse spleen + pancreas assessed as radioactivity after 60 mins. In kind it is ADME, organism-based. The note with it: in vivo, 1 h. In outline:
as §1

Data set [20] deals with Lung. Put plainly: Biodistribution in NMRI mouse lungs assessed as radioactivity after 2 mins. The note with it: in vivo. In kind it is ADME, organism-based. In a few lines: as §1
Data set [21] concerns Lung. Description: Biodistribution in NMRI mouse lungs assessed as radioactivity after 60 mins. In kind it is ADME, organism-based. The note with it: in vivo, 1 h. In a few lines: as §1
The species entered for data set [22] is Mus musculus. Description: Biodistribution in NMRI mouse carcass assessed as radioactivity after 2 mins. In kind it is ADME, organism-based. The note with it: in vivo. In outline:
as §1

The species entered for data set [23] is Mus musculus. Description: Biodistribution in NMRI mouse carcass assessed as radioactivity after 60 mins. In kind it is ADME, organism-based. The following applies: in vivo, 1 h. In outline:
as §1

Data set [24] can be described thus: Drug uptake in LV-VZVTK-IP transduced 293T cells assessed as radioactivity at 1.1 MBq after 0.5 hrs. In kind it is ADME, cell-based. The note with it: human, hek-293t. In outline: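 293T cells stably transduced with lentivirus carrying VZV-tk-IRES-pac (kept in 1 µg/mL puromycin), alongside untransduced control 293T cells. Plated in triplicate at 200 000 cells/well. After 24 h, fresh medium with HPLC-purified tracer added: 1.1 MBq (11C tracer, 0.5 h) or 185 kBq (18F tracer, 3 h), 37 °C. Cells washed with ice-cold PBS and lysed. Gamma counting. Uptake given as % of total radioactivity per mg protein (Bio-Rad assay).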

Data set [25] in a line: Inhibition of Varicella zoster virus thymidine kinase. The arrangement: species or system Human alphaherpesvirus 3. In a few lines:
(§2)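 Purified recombinant VZV TK (7.75 ng), HSV-1 TK (226 ng) or human cytosolic TK-1 (455 ng) in 50 mM Tris-HCl pH 8.0, 2.5 mM MgCl2, 10 mM DTT, 2.5 mM ATP, 1 mg/mL BSA, 10 mM NaF, with 1 µM final [CH3-3H]dThd substrate. Incubated 30 min at 37 °C with varied compound concentrations; the reaction was linear over this time. Product bound on DE-81 filters, washed, and counted by liquid scintillation. Result reported as IC50.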

A short description of data set [26]: Inhibition of HSV1 thymidine kinase. The arrangement: species or system Human alphaherpesvirus 1. In outline:
as §2

The target of data set [27] is T1, Thymidine kinase, cytosolic (Homo sapiens, UniProt P04183).
T1 sequence (P04183 whole entry): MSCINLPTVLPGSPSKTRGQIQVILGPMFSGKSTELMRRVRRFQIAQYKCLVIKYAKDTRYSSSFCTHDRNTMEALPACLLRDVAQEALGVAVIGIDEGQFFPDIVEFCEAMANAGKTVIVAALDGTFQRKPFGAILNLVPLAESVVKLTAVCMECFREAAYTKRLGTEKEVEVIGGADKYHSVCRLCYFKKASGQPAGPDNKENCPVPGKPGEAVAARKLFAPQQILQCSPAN
Description: Inhibition of human cytosolic thymidine kinase 1. In outline: as §2

As usually defined, the logD is lipophilicity at a set pH, counting ionised and neutral species. A lower logD goes with lower lipophilicity. For `[11CH3]Oc1ccc(-c2cc3cn([C@H]4C[C@H](O)[C@@H](CO)O4)c(=O)nc3o2)cc1`, the Drug uptake is reported as 0.5 %ID with Heart [1]; 0 %ID in the data set with Heart [2]; 1.2 %ID with Stomach [3]; 1 %ID in the data set on Stomach [4]; 16.8 %ID in the data set with Intestine [5]; 46.7 %ID in the data set with Intestine [6]. Besides, the Drug uptake with Brain [7] was 0 %ID; with Brain [8], 0 %ID; in the data set with Blood [9], 7.1 %ID; in the data set on Blood [10], 0.6 %ID; in the data set filed under Mus musculus [12] it was 1.4 %ID; in the data set filed under Mus musculus [13], 34.3 %ID. In addition, the Drug uptake is recorded as 22.9 %ID in the data set on Kidney [14]; 1.4 %ID in the data set with Kidney [15]; 20.3 %ID in the data set with Liver [16]; 9.9 %ID in the data set on Liver [17]; 1.5 %ID in the data set listed under Mus musculus [18]; 0.4 %ID in the data set listed under Mus musculus [19]. Besides, the Drug uptake in the data set with Lung [20] was found to be 1.2 %ID; in the data set with Lung [21] it was 0.1 %ID; in the data set listed under Mus musculus [22], 29.5 %ID; in the data set listed under Mus musculus [23], 5.8 %ID; in data set [24], 28.8 %ID. Moreover, the logD in data set [11] came out at 1.3.
The pIC50 is the IC50 on a negative log10 scale, so that one unit is a factor of ten. `O=c1nc2oc(-c3ccc(OCCF)cc3)cc2cn1[C@H]1C[C@H](O)[C@@H](CO)O1`: the pIC50 in data set [25] is 5.38; in data set [26], < 3.30; in data set [27], < 3.30.
